The values that follow come from ChEMBL document CHEMBL1212837, “Benzo[b]thiophene-6-carboxamide 1,1-dioxides: inhibitors of human cancer cell growth at nanomolar concentrations” (2010).

Usually GI50 stands for the concentration giving 50% growth inhibition. A high value points to less potent growth inhibition.

Calls of active or inactive are those of the source. No cut-off for these calls is given here.

Assay [1] concerns K562. In words: Cytotoxicity against human K562 cells after 72 hrs by MTT assay. It is filed as functional. Conditions: K562, 72 h. The essentials: (§1)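 Cells were grown in medium with 10% fetal calf serum, 2 mM L-glutamine, penicillin/streptomycin and 10 mM HEPES (pH 7.4). Compounds were made up as a 0.1 M DMSO stock and serially diluted in medium to five doses between 0.01 and 100. Exposure was 72 h at 37 °C in humidified 5% CO₂. Read-out was MTT colorimetric, giving GI50 as the concentration reducing growth by 50%.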
For orientation: Tetrazolium assays rely on reduction of a dye to a coloured formazan, in cell work by metabolically active cells.

The nature of assay [2]: Cytotoxicity against human HTB-54 cells after 72 hrs by MTT assay. It is filed as functional. As to conditions: HTB-54, 72 h. In short, it runs like this:
as §1

A short description of assay [3]: Cytotoxicity against human MEL-AC cells after 72 hrs by MTT assay. It is filed as functional. The essentials:
as §1

Assay [4] deals with HT-29. As to the kind of experiment: Cytotoxicity against human HT-29 cells after 72 hrs by MTT assay. Conditions: HT-29, 72 h. It is filed as functional. The essentials: as §1
In assay [5] the test system is CCRF-CEM. As to the kind of experiment: Cytotoxicity against human CCRF-CEM cells after 72 hrs by MTT assay. It is filed as functional. The essentials:
as §1

Assay [6] concerns HeLa. As to the kind of experiment: Cytotoxicity against human HeLa cells after 72 hrs by MTT assay. It is filed as functional. The essentials:
as §1

Assay [7] has as its system CCRF-CEM. In words: Cell cycle arrest in human CCRF-CEM cells assessed as accumulation at S phase after 24 hrs using propidium iodide staining by flow cytometry. It is filed as functional, cell-based. In short, it runs like this:
(§2)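 CCRF-CEM cells were seeded at 10⁶ cells/ml in complete medium and exposed to 2.5 µM for 24 h. Cells were pelleted (700 g, 6 min, 4 °C), washed in PBS and fixed in 70% ethanol at 4 °C for 20 min. They were then stained with PI (50 µg/ml) plus RNase at 37 °C for 30 min. DNA content was read by flow cytometry on 10,000 events to give phase percentages. Six independent experiments, duplicate wells, mean SD.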
(In general: A flow cytometer gives signals particle by particle.)

Assay [8] concerns CCRF-CEM. In words: Cell cycle arrest in human CCRF-CEM cells assessed as accumulation at S phase at 2.5 uM using propidium iodide staining by flow cytometry. It is filed as functional, cell-based. As to conditions: TDE = time-dependent effect. The essentials:
as §2

Assay [9] deals with CCRF-CEM. As to the kind of experiment: Induction of apoptosis in human CCRF-CEM cells at 6 uM after 12 hrs using V-FITC and propidium iodide staining by flow cytometry. It is filed as functional. In short, it runs like this: (§3)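 CCRF-CEM cells were incubated with compound for 12 to 48 h. Cells (5×10⁵) were pelleted, washed in PBS and stained with annexin V-FITC plus propidium iodide for 15 min at 4 °C in the dark. Phosphatidylserine-exposing (apoptotic) cells were counted by flow cytometry. Five independent experiments, duplicate wells, mean SD.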

In assay [10] the test system is CCRF-CEM. As to the kind of experiment: Induction of apoptosis in human CCRF-CEM cells at 6 uM after 48 hrs using V-FITC and propidium iodide staining by flow cytometry. It is filed as functional. In short, it runs like this: as §3
The test system of assay [11] is CCRF-CEM. As to the kind of experiment: Cell cycle arrest in human CCRF-CEM cells assessed as accumulation at sub-G1 phase at 2.5 uM after 24 hrs using propidium iodide staining by flow cytometry. It is filed as functional, cell-based. In short, it runs like this:
as §2

The subject of assay [12] is CCRF-CEM. In words: Cell cycle arrest in human CCRF-CEM cells assessed as accumulation at S phase at 2.5 uM after 24 hrs using propidium iodide staining by flow cytometry. It counts as functional, cell-based. In short, it runs like this: as §2
Assay [13] relates to CCRF-CEM. As to the kind of experiment: Cell cycle arrest in human CCRF-CEM cells assessed as reduction of cell accumulation at G0/G1 phase at 2.5 uM after 24 hrs using propidium iodide staining by flow cytometry. It counts as functional, cell-based. In short, it runs like this: as §2
The subject of assay [14] is CCRF-CEM. As to the kind of experiment: Induction of increase in ROS level in human CCRF-CEM cells at 2.5 uM after 24 hrs using CM-H2DCFDA fluorescent probe by flow cytometry. It is filed as functional, cell-based. In short, it runs like this:
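CCRF-CEM cells at 1×10⁶ cells/ml were cultured with or without 2.5 µM for 24 h. Cells (2×10⁶) were then loaded with 1 µM CM-H₂DCFDA for 60 min at 37 °C and fluorescence was read by flow cytometry. Results are expressed as fold over untreated cells, with 4-HPR as the positive control. Two independent experiments, triplicate wells, mean SD.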

The test system of assay [15] is CCRF-CEM. As to the kind of experiment: Induction of apoptosis in human CCRF-CEM cells at 2.5 uM after 24 hrs using V-FITC and propidium iodide staining by flow cytometry in presence of N-acetyl-cysteine.

As to `NS(=O)(=O)c1ccc2c(c1)S(=O)(=O)C=C2`, the GI50 in assay [1] came to 29400 nM; in [2], 5890 nM; in [3] it was 7140 nM; in assay [4], 8550 nM; in [5], 2860 nM; in assay [6], 2210 nM. The Activity result is “Dose-dependent effect” in assay [7] and “tde” in assay [8].

As to `CCCCNC(=O)c1ccc2c(c1)S(=O)(=O)C=C2`, the GI50 was 2730 nM in [1]; 90 nM in assay [2]; 1420 nM in assay [3]; 2320 nM in assay [4]; 280 nM in assay [5]; 80 nM in [6]. Further, the Activity entry in [7] is “Dose-dependent effect”; in [8], “tde”.

For `COc1ccc(CCNC(=O)c2ccc3c(c2)S(=O)(=O)C=C3)cc1`, the GI50 in assay [1] stood at 2660 nM; in assay [2], 640 nM; in assay [3], 1320 nM; in [4] it was 2080 nM; in [5] it was 730 nM; in [6], 40 nM. Further, the Activity result in [7] was “Dose-dependent effect”; in [8], “tde”.

For the compound `O=S1(=O)C=Cc2ccc(S(=O)(=O)NCc3ccccc3)cc21`, the GI50 in assay [1] was 720 nM; in assay [2], 700 nM; in [3], 400 nM; in [4], 840 nM; in assay [5] it was 330 nM; in assay [6] it was 10 nM. Besides, the figures for the Activity result in [7] and in assay [8] were “Dose-dependent effect” and “tde”, respectively.

Regarding `NC(=O)c1ccc2c(c1)S(=O)(=O)C=C2`, the 50% growth inhibitory concentration (GI50) came to 7850 nM in assay [1]; 220 nM in assay [2]; 3520 nM in [3]; 5190 nM in assay [4]; 3550 nM in assay [5]; 650 nM in assay [6]. Further, the Activity entry in assay [7] is “Dose-dependent effect”; in assay [8], “tde”.

For `COc1ccc(CCNS(=O)(=O)c2ccc3c(c2)S(=O)(=O)C=C3)cc1`, the GI50 in assay [1] turned out to be 6 nM; in assay [2], 620 nM; in assay [3], 1930 nM; in assay [4], 220 nM; in assay [5], 5 nM; in assay [6], 120 nM. Moreover, the Activity entry is “Dose-dependent effect” in [7] and “tde” in assay [8].

Take `O=S1(=O)C=Cc2ccc(O)cc21`: the GI50 came to 51100 nM in [1]; 7530 nM in assay [2]; 24000 nM in assay [3]; 2040 nM in assay [4]; 19200 nM in assay [5]. Besides, the Activity entry in assay [7] is “Dose-dependent effect”; in [8] it was “tde”.

Turning to `COc1ccc(NC(=O)c2ccc3c(c2)S(=O)(=O)C=C3)cc1`, the GI50 in assay [1] is 47 nM; in [2], 2 nM; in assay [3], 760 nM; in assay [4], 350 nM; in assay [5] it was 4 nM; in assay [6] it was 3 nM. Also, the Activity in assay [9] was 30.4%; in assay [10] it was 83%; in assay [7] it was “Dose-dependent effect”; in assay [8] it was “tde”. Also, the result in assay [11], in assay [12], in [13], in assay [14] and in assay [15] was Active.

For the compound `CN(Cc1ccccc1)S(=O)(=O)c1ccc2c(c1)S(=O)(=O)C=C2`, the GI50 in assay [1] turned out to be 38100 nM; in assay [2], 400 nM; in [3] it was 2300 nM; in assay [4], 35000 nM; in [5], 630 nM; in [6], 10 nM. Further, the results for the Activity result in assay [7] and in assay [8] were “Dose-dependent effect” and “tde”, respectively.
